Most compounds without a hit are left out; they make up all but 5.2% or so of the library.
M18AAP inhibitor = PfM18AAP enzyme inhibition. recombinant PfM18AAP, H-Glu-NHMec fluorogenic cleavage. inhibition, % at 7.35 µM. hit rate 1.2% among 290,000. AID 1822;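 active = inhibition above the campaign mean inhibition over all tested compounds plus 3 SD, cut at about 28% in these data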;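 note: 0% = plate median of test compound wells and 100% = 2 mM ZnCl2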
ALR H2O2 inh = blocks human ALR sulfhydryl oxidase activity | P55789 | purified ALR, DTT oxidation, H2O2 HRP-luminol luminescence | inhibition, % (no concentration beside the values) | hit rate 3.8% among 290,000 | AID 485317;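 active = mean replicate inhibition above about 79%, with every replicate also reaching it, limit read from the data; inconclusive = only one of the two criteria met; inactive = mean below limit and not every replicate reaching it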
Target sequence (P55789 whole entry, looked up): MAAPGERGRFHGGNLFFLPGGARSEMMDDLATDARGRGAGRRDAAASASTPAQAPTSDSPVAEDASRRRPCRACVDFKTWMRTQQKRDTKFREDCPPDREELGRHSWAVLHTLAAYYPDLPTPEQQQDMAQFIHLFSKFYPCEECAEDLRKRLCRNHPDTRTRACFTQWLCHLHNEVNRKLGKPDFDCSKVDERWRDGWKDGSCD
EBNA-1 inhibitor = blocks EBNA-1 binding to DNA | EBNA-1 DNA binding, fluorescence polarization | inhibition, % at 14.8 µM | hit rate 0.34% among 300,000 | AID 1950; in the data active = inhibition above about 28%
core dimer inh = blocks dimerization of HCV core protein; TR-FRET GST/Flag-core106 dimerization, 1536-well; inhibition, % at 5 µM; hit rate 0.33% among 300,000; AID 1899;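 active = inhibition above the mean of all tested compounds plus 3 SD, set per screening campaign, cut at about 45% in these data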
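assay system = GST-tagged and Flag-tagged HCV core protein residues 1-106 | controls = unlabelled core106 and no-GST-core106 wells | incubation = compound-protein-antibody incubation 4 h at 22.5 °C | probe or stimulus = Eu donor and XL665 acceptor anti-tag antibodies | read-out = % inhibition based on acceptor/donor emission ratio | signal = TR-FRET 671 and 617 nm emission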
HCV NS3 hel inh = inhibitors of Hepatitis C virus NS3 helicase | inhibition, % at 10.9 µM | NS3 helicase DNA unwinding, Cy5 molecular beacon fluorescence | hit rate 0.56% among 290,000;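 active = inhibition above the mean of all tested compounds plus 3 SD, set per campaign, cut at about 35% in these data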;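 note: 0% = DMSO wells and 100% = thioflavine S control wells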
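Assay system: hepatitis C virus NS3 helicase domain fragment enzyme. Also added: annealed dual-labelled DNA beacon duplex, ATP-started. Timing: 1 h reaction at 25 °C, ATP-initiated. Technique: Cy5 fluorescence at 0 and 60 min, beacon hairpin quenching. Evaluation: % inhibition of unwinding. Replication: one well per compound.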
ZTA counter = counter-screen for EBNA-1 inhibitors: inhibitors of Epstein-Barr virus ZTA | inhibition, % at 11 µM | P03206 | ZTA-DNA binding, fluorescence polarization | hit rate 0.15% among 320,000; in the data active = inhibition above about 33%
Target sequence (P03206 whole entry, looked up): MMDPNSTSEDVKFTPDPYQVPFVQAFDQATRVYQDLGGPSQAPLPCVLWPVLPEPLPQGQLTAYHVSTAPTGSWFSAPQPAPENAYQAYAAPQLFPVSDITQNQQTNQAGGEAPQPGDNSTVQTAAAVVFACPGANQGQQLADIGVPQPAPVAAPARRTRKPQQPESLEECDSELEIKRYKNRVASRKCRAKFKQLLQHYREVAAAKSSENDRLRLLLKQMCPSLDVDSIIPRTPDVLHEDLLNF
An asterisk follows results filed as active; ? = inconclusive; . = no result given.

SMILES | M18AAP inhibitor | ALR H2O2 inh | EBNA-1 inhibitor | core dimer inh | HCV NS3 hel inh | ZTA counter
COc1ccc(CC(=O)Nc2nn(C)c3nc4c(C)cccc4cc23)cc1 | -2 | -11 | 27 | 3 | -6 | -13
O=c1c(OC2OC(CO)C(O)C(O)C2OC2OC(CO)C(O)C(O)C2OC2OC(CO)C(O)C(O)C2O)c(-c2ccc(O)c(O)c2)oc2cc(O)cc(O)c12 (stereo not drawn) | . | 99* | -4 | -8 | . | 7
CCC(=O)/C=C1/Sc2ccc(OC)cc2N1CC | 27 | 77* | 3 | -5 | -6 | -10
Cc1nc2cc(-c3ccc(Cl)cc3)nn2c(NCCN(C)C)c1C | 8 | 65 | 3 | -12 | -12 | 0
Cc1cc(C(=O)COc2ccc3ccc(=O)oc3c2)c(C)n1Cc1cccs1 | -7 | 88* | 0 | 12 | 15 | -14
CCOC(=O)CSC1=Nc2ccccc2C2=NC(CC(=O)NCc3ccc(OC)cc3)C(=O)N12 (stereo not drawn) | 6 | 10 | -4 | 4 | 18 | 11
Cc1n[nH]c(=O)c2c(NC(=O)CSc3nc4ccccc4c(=O)n3CCCO)oc(C)c12 | -4 | -5 | 0 | 2 | 3 | -4
Cc1oc(-c2ccc(Cl)cc2)nc1CS(=O)CC(=O)NCCCN1CCOCC1 (stereo not drawn) | -1 | 99* | 13 | 6 | -12 | 0
CCOc1cc(C2CC(=O)N3CN(C4CCCCC4)CSC3=C2C#N)ccc1O (stereo not drawn) | 31* | -3 | 6 | -5 | 6 | 18
O=c1[nH]nc(Cc2ccc([N+](=O)[O-])cc2)c2ccccc12 | -3 | -11 | 6 | 22 | 9 | 14
COc1cc(/C=N/NC(=O)c2cccnc2)cc(Br)c1O | 5 | 81* | -2 | -27 | 0 | -5
CC(C)(C)C(=O)COC(=O)c1c2c(nc3ccccc13)CCC2 | -13 | 3 | -1 | 54* | 26 | -16
Cc1ccc(S(=O)(=O)N(C)C)cc1NS(=O)(=O)c1ccc(Cl)s1 | 9 | 6 | -5 | -11 | 6 | -18
CCCCOc1ccc(-c2c(C#N)c(N)[nH]c(=S)c2C#N)cc1 | 2 | 88* | 6 | 31 | 4 | -1
COC(=O)c1sc(-c2ccc(C(C)(C)C)cc2)cc1NC(=O)CSCC(=O)O | -14 | 98* | -2 | 25 | -35 | 15
CCCCNC(=O)CS(=O)Cc1nc(-c2cccc(C)c2)oc1C (stereo not drawn) | 6 | 99* | 8 | 13 | 5 | 17
Cc1cc(=O)n2cc(-c3ccccc3)nc2[nH]1 | -1 | 87* | -2 | -4 | -1 | -7
c1ccc(Nc2c3c(nc4ccccc24)CCC3)cc1 | 10 | . | 0 | 2 | -2 | -15
N#Cc1c(-c2ccccc2)nc(SCC(=O)Nc2ccc(OC(F)(F)Cl)cc2)[nH]c1=O | -3 | 99* | -2 | 12 | -12 | 6
CN(C)c1ccc(N=Nc2ccccc2C(=O)OCC(=O)NC2CCCC2)cc1 | -2 | 97* | 14 | -1 | -12 | 2
COc1cc(C2C(C#N)=C(N)Oc3cc(C)oc(=O)c32)cc(OC)c1OC (stereo not drawn) | 2 | 20 | 3 | 1 | -1 | 4
CCOC(=O)N1CCN(C(=O)CS(=O)Cc2nc(-c3cccc(C)c3)oc2C)CC1 (stereo not drawn) | 0 | 99* | 2 | -4 | 1 | -12
Cc1ccc(NC(=O)CSc2nc(=O)n(Cc3ccncc3)c3c2CCC3)c(C)c1 | . | 46 | -4 | -1 | . | 0
Oc1cccc(Nc2nc(N3CCOCC3)nc(N3CCOCC3)n2)c1 | -4 | 84* | . | . | 9 | .
CCCc1c(C)nc(N2CCN(c3cccc(OC)c3)CC2)[nH]c1=O | -7 | 15 | 0 | 0 | -8 | -13
O=C(NC(=S)Nc1cc([N+](=O)[O-])ccc1O)c1cccnc1 | 0 | 1 | 0 | -5 | -7 | 4
COc1ccc([C@]2(C(C)C)ON(c3ccccc3C(F)(F)F)C2=O)cc1 | . | -2 | . | . | . | 8
Cc1oc(-c2cccs2)nc1CS(=O)CC(=O)NCc1ccc2c(c1)OCO2 (stereo not drawn) | 6 | 28 | 1 | 0 | -1 | -6

High-throughput results from PubChem.
